From PubChem BioAssay AID504338 (NMMLSC, 2011)
“And” between values parts separate entries of the source, which are not always exact repeats. Equal values may be shown once.

test: yeast TOR reporter LAP4-GFP retest – cell-based, third cherry pick, flow cytometry, confirmation (AID 504338);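 also: ratio to plate DMSO wells so 100% equals DMSO level rather than 0%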; settings: S. cerevisiae LAP4-GFP strain, 3 h, at 10 µM, active compounds read high;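 active = GFP response vs DMSO above 150% with enough events counted; inconclusive = fewer than 70 events counted for a yeast strain; inactive = the rest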
Outline: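 Assay system – yeast LAP4-GFP strain · Buffer or medium – synthetic complete medium · Times – compound exposure for 3 h at 30 °C · Technique – flow cytometric GFP fluorescence · Evaluation – median GFP fluorescence as percent of plate DMSO-well average · Benchmarks – rapamycin 400 ng/mL as positive control, DMSO wells as reference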

GFP response vs DMSO, inactive:
C=CCNc1ncnc2ccccc12 103%, COc1cccc(N/C=C/C(=O)c2ccc(Cl)cc2)c1 111%, COc1ccccc1-c1cc(C(F)(F)F)nc(S(=O)(=O)CCCC(=O)O)n1 112%, Cc1cc(C)c2ccc(N)nc2c1O 97.2%, COCC(C)NC(=O)CCS(=O)(=O)c1nc(-c2ccc(OC)cc2)cc(C(F)(F)F)n1 (stereo not given) 104%, COc1ccc(-c2cc(C(F)(F)F)nc(S(C)(=O)=O)n2)cc1OC 107% and 110%, Cn1cccc1C(=O)Nc1nc(-c2ccccn2)cs1 114%, NC(=O)COc1cccc2cccnc12 103%, Cc1ccc(NN2C(=O)C=C(c3ccccc3)C2=O)cc1 138%, Nn1cnc2c(c1=O)C1(CCCCC1)Cc1ccccc1-2 97.2%, CC(=O)Nc1ccc(-c2nc3cc(Cl)ccc3o2)cc1 104%, Cc1cccc(Nc2cc(=O)[nH]c(=O)[nH]2)c1 106%, Nc1cc(C(=O)O)c(N)c2c1C(=O)c1ccccc1C2=O 106%, CC(=O)NC(C)c1cc(Cl)c2cccnc2c1O (stereo not given) 101%, O=C(N/N=C/c1ccccc1O)c1cccc2ccccc12 110%, CC1=CN2C(=N)/C(=C/c3ccco3)C(=O)N=C2S1 101%, O=C(Nc1cccc2ccccc12)ON=C1CCCCC1 112%, CN(C)CCCNc1cc(O)c2ncccc2c1 110%, Cc1nc(Nc2ccc(Br)cc2Br)c([N+](=O)[O-])c(=O)[nH]1 106%, CCN(CC)c1ncnc2ccc(Br)cc12 101%
